Screening data: PubChem BioAssay, several laboratories
Sampled rows, rich in hits. Any-hit rate of the full collection: about 2.8%.
EP2 mod: modulates human prostaglandin E2 receptor EP2 signaling; EP2-expressing cells, cAMP HTRF FRET, PGE2 co-stimulation; induction, % at 25 µM; actives 0.83% (n = 260,000); AID 940;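 active means compounds whose cAMP rise, as percent of the full-agonist control response, exceeds 60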;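 further: rat C6 glioma line stably carrying human EP2 under a CMV promoter; the protocol text gives 20 µM as final concentration; 100% = response of wells given 1 µM PGE2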
Target sequence (P43116 whole entry, looked up): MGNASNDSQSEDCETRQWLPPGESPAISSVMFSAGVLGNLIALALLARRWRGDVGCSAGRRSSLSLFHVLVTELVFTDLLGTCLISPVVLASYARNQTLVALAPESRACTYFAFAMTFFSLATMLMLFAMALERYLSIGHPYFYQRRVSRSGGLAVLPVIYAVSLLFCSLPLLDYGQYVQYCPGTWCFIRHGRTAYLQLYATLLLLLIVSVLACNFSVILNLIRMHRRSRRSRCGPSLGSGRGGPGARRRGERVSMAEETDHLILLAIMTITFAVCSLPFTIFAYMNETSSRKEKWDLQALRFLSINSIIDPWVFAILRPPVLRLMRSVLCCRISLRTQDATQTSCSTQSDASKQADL
NPY Y1 blocker: NPY-Y1 (human) receptor antagonism; P25929; HEK293-CNG Y1 cells, membrane potential fluorescence; NPY at EC95, then isoproterenol; inhibition, % at 3.6 µM; actives 1% (n = 200,000);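 active means inhibition above the campaign mean inhibition of all tested compounds plus 3 SD, cut at about 20% in these data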;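 further: 0% = DMSO wells given NPY plus isoproterenol and 100% = isoproterenol alone without NPY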
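Test system – HEK293 Y1/CNG channel cell line · Also added – NPY agonist 25 nM, then isoproterenol 1 µM plus Ro 20-1724 25 µM · Compound dosing – one concentration, 3.6 µM, in 0.4% DMSO · Schedule – compound incubation 1 h at room temperature, readout 45 min post-stimulation · Technique – fluorescence, membrane potential probe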
NPY1 pot ag: human NPY-Y1 potentiation or agonism, primary screen | activation, % at 3.6 µM | NPY-Y1 expressing cells, potentiator/agonist activation | actives 0.37% (n = 220,000) | P25929; in the data active means activation above about 33%, passing the limit was not always enough;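 further: cells stimulated with NPY at EC10 then isoproterenol at EC100; 0% = low agonist plus stimulus and 100% = saturating agonist plus stimulus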
EP2 antag: EP2 receptor (human) inhibition; C6 glioma cells expressing human EP2, cAMP TR-FRET; cells stimulated with saturating PGE2; inhibition, % at 25 µM; actives 0.52% (n = 260,000); AID 1422;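 active means percent inhibition above 40 after rounding to a whole number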;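 further: rat C6 glioma host cells with rolipram phosphodiesterase inhibitor present; the protocol text gives 20 µM as final concentration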
NPY Y2 blocker: NPY-Y2 (human) receptor antagonism. actives 0.99% (n = 140,000). inhibition, % at 2.7 µM. NPY-Y2 expressing cells, antagonist mode. P49146; in the data active means inhibition above about 17%;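 further: 0% = vehicle with agonist challenge and 100% = reference antagonist with challenge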
Target sequence (P49146 whole entry, looked up): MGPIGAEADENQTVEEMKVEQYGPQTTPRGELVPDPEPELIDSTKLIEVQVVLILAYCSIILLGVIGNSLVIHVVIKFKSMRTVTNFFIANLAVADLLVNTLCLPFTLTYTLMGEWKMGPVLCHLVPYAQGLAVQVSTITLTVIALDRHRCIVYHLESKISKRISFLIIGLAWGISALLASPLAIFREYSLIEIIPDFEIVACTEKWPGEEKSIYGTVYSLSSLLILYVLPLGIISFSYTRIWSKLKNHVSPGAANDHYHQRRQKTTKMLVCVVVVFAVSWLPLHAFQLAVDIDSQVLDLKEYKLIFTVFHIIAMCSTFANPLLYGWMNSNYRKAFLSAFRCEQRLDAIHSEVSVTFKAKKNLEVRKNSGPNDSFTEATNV
NPY-Y2 PAM-ag: potentiators or agonists of human neuropeptide Y receptor Y2; cells expressing NPY-Y2, potentiator/agonist read-out; activation, % at 3.6 µM; P49146; actives 0.45% (n = 220,000); in the data active means activation above about 27%;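 further: cells stimulated with NPY near EC25 plus isoproterenol at EC100; 0% = vehicle plus submaximal agonist and 100% = vehicle plus saturating agonist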
NPY-Y1 antag ct: antagonizes human NPY-Y1, counter-screen to NPY-Y2 antagonists | AID 1256 | shares compounds with NPY Y2 blocker | actives 19% (n = 710) | cell-based NPY-Y1 antagonism counterscreen | inhibition, % at 3.6 µM; in the data active means inhibition above about 20%;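 further: cells challenged with NPY then isoproterenol with cAMP sensed through a CNG channel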
NPY-Y2 ant conf: confirmation of human neuropeptide Y receptor Y2 antagonists; shares compounds with NPY Y2 blocker; HEK293 NPY-Y2 CNG channel, membrane potential fluorescence; inhibition, % at 2.8 µM; actives 32% (n = 710);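 active means mean inhibition of triplicate wells above the hit cutoff set in the primary screen, cut at about 17% in these data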;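 further: 0% = DMSO with NPY challenge and 100% = BIIE0246 high control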
* marks the source's active call; other numbers are inactive results; nt = no result shown.

SMILES | EP2 mod | NPY Y1 blocker | NPY1 pot ag | EP2 antag | NPY Y2 blocker | NPY-Y2 PAM-ag | NPY-Y1 antag ct | NPY-Y2 ant conf
Cc1ccc(Cc2nnc3n(-c4ccccc4)nc(C(=O)c4ccccc4)n3c2=O)cc1 | 38.0 | 5.2 | -59.2 | 2.7 | 17.2* | -6.5 | 40.4* | 67.4*
COc1ccc(C(C)=O)cc1CSc1nc2ccccc2c(=O)n1-c1ccccc1C | 37.0 | 15.5 | -12.3 | 11.0 | 20.4* | -1.1 | 11.2 | 13.0
O=C(CSc1ncn(-c2ccccc2)n1)Nc1ccc2c(c1)OCCO2 | -11.9 | 5.2 | -23.7 | 8.7 | 18.1* | -3.5 | 27.0* | 23.5*
CCOc1ccc(NC(=S)N2CCC(C(O)(c3ccccc3)c3ccccc3)CC2)cc1 | 24.9 | 1.7 | -4.3 | 7.6 | 54.4* | -8.8 | -2.5 | 94.2*
CC(/C=C1\SC(=S)N(NC(=O)c2ccc(C)cc2)C1=O)=C\c1ccccc1 | 42.7 | 13.1 | -11.3 | 8.4 | 18.5* | -18.4 | 16.7 | 20.1*
N=c1c2c(ncn1Cc1ccco1)Oc1c(ccc3ccccc13)C2c1ccccc1 (stereo not drawn) | -21.5 | 13.7 | -63.3 | 5.4 | 19.0* | -6.7 | 14.1 | 12.2
O=C(O)CC(O)(CC(=O)O)C(=O)O | 13.5 | nt | nt | 16.2 | nt | nt | nt | nt
N#Cc1nc(COc2ccc(Cl)cc2Cl)oc1N1CCN(c2ccccc2)CC1 | -16.2 | 12.8 | -14.0 | 5.7 | 17.2* | -16.2 | 28.6* | 20.7*
N#Cc1nc(Cc2ccccc2)oc1N1CCN(c2cccc(Cl)c2)CC1 | -21.3 | 8.0 | -29.1 | 7.3 | 0.0 | 16.7 | nt | nt
Cc1csc(NC(C)C)n1 | -24.1 | nt | nt | 5.9 | nt | nt | nt | nt
CCOC(=O)CSc1nc(CC)nc2ccccc12 | 37.6 | 8.2 | -13.7 | 8.9 | 7.8 | -10.3 | nt | nt
CCN(CC)CC#CCC(C)(c1ccccc1)c1ccccc1 | 23.5 | 11.5 | -54.1 | 9.4 | 17.9* | -25.6 | 12.7 | 21.4*
COc1ccccc1NC(=O)/C=C/c1ccc2c(c1)OCO2 | -57.8 | 15.4 | -9.4 | 3.9 | nt | -25.5 | nt | nt
COc1cccc(C(=O)Nc2c(C(N)=O)oc3ccccc23)c1 | 7.5 | -2.4 | 8.4 | 21.5 | 1.6 | 12.5 | nt | nt
CCCCn1c2c(c(=N)c3c1CCC3)CCC2 | 3.6 | 3.8 | 9.5 | 16.6 | 3.8 | 14.8 | nt | nt
Cc1ccccc1C1(O)CCN(CC(O)c2ccc3c(c2)CCC3)CC1 (stereo not drawn) | -61.8 | nt | nt | 6.5 | nt | nt | nt | nt
O=C(c1ccco1)N(CCCN1CCOCC1)c1nc(-c2ccc(F)cc2)cs1 | 21.9 | 9.4 | -30.3 | 3.0 | 19.0* | -15.5 | 15.7 | 12.9
O=C(NC1CCCCC1)C(c1cccnc1)N(CCc1ccccc1)C(=O)Cc1cccs1 (stereo not drawn) | 21.4 | 5.4 | -23.7 | 5.5 | 22.5* | -0.7 | 18.8 | 12.2
CC1=C(C(=O)OCc2ccc3c(c2)OCO3)C(c2ccc(F)cc2)NC(=O)N1 (stereo not drawn) | 18.4 | 8.2 | -1.3 | 3.6 | 24.2* | -0.5 | 6.5 | 11.0
CCOC(=O)C1CCCN(c2nc(C)nc3c2oc2ccccc23)C1 (stereo not drawn) | -10.9 | 6.6 | -10.3 | 8.3 | 18.1* | -22.0 | 14.5 | 14.3
COc1ccc(C2(NC(=O)Cc3ccc4c(c3)OCO4)CCCCC2)cc1 | -10.6 | nt | nt | 6.7 | nt | nt | nt | nt
CCOc1cc(NC(=O)c2cccs2)c(OCC)cc1NC(=O)c1cnccn1 | -10.0 | nt | nt | 12.9 | nt | nt | nt | nt
CN(C)C(=O)C1C2NC(=S)N(c3ccccc3)C1(C)Oc1ccccc12 (stereo not drawn) | 6.2 | -0.6 | 1.7 | 8.4 | nt | 1.4 | nt | nt
c1ccc(-c2nc3ccccc3s2)nc1 | -10.3 | 0.8 | 12.8 | 9.5 | -0.4 | 9.7 | nt | nt
Cc1ccc(S(=O)(=O)N(CC(=O)O)Cc2ccccc2F)cc1 | 9.0 | -1.2 | -11.7 | 8.8 | 5.8 | 4.6 | nt | nt
SMILES | EP2 mod | NPY Y1 blocker | NPY1 pot ag | EP2 antag | NPY Y2 blocker | NPY-Y2 PAM-ag | NPY-Y1 antag ct | NPY-Y2 ant conf
COc1ccc(NC(=O)Cn2nc3c4ccccc4nc(C(C)C)n3c2=O)cc1Cl | -15.5 | nt | nt | 4.6 | nt | nt | nt | nt
OCCCCNCc1cc(Br)ccc1OCc1ccccc1 | 52.5 | 7.7 | -36.2 | 4.2 | nt | -19.2 | nt | nt
C/C(=N\NC(=S)NCCc1ccccc1)c1ccc(C)cc1 | 55.2 | 9.7 | -27.5 | 5.1 | 17.1* | -20.3 | 15.2 | 15.2
CCCCn1c(=N)n(CCOc2ccc(C)cc2)c2ccccc21 | -22.9 | 19.2 | -25.3 | 13.8 | 20.0* | 0.8 | 9.2 | 16.0
COc1ccc(N(CC(=O)N/N=C/c2ccc(OC3CSC3)cc2)S(=O)(=O)c2ccccc2)cc1 | 36.1 | 0.3 | 16.8 | 8.2 | 20.7* | 7.6 | 22.1* | 54.1*
Cc1cccc(-c2nnc(SCc3ccc(C#N)cc3)n2Cc2ccco2)c1 | 18.4 | 14.3 | -2.6 | 0.5 | 20.2* | -5.3 | 9.4 | 4.7
Cc1cc(C)n(-c2nc(C)nc(N)n2)n1 | 8.6 | 5.7 | 7.7 | 4.2 | 20.2* | 15.4 | 5.5 | 0.5
CCCn1c(SCC(=O)Nc2ccccc2)nnc1-c1ccncc1 | -16.1 | nt | nt | 9.9 | nt | nt | nt | nt
CCOC(=O)c1nn(-c2ccc(F)cc2)c2nc(-c3ccccc3)c(C#N)c(=O)n12 | 64.6* | 7.3 | -11.0 | 8.9 | 18.6* | -8.4 | 10.7 | 7.8
CCOC(=O)CSc1nc2ccccc2c(=O)n1Cc1ccco1 | 21.2 | 7.7 | -5.8 | 5.2 | 3.6 | 2.2 | nt | nt
O=C(O)[C@@H](Br)[C@@H](Br)c1ccccc1[N+](=O)[O-] | 29.0 | nt | nt | 40.9* | nt | nt | nt | nt
CC(C)CCC(C)N=Cc1c(O)n(Cc2ccccc2)c(=O)c2ccccc12 (stereo not drawn) | 40.1 | 13.7 | -19.8 | 4.9 | 21.3* | -3.0 | 26.6* | 20.8*
CC[n+]1c(/C=C(\C)Nc2ccccc2)sc2ccccc21 | -23.1 | 6.7 | -18.3 | 13.7 | 23.4* | -1.4 | 9.9 | 15.0
Nn1c(Cc2cccc3ccccc23)nnc1SCc1ccc(Cl)c(Cl)c1 | -43.9 | 1.8 | -3.9 | 8.5 | 3.5 | 8.1 | nt | nt
CC(C)n1[nH]c(=O)cc1N | 3.0 | nt | nt | 10.5 | nt | nt | nt | nt
CC(=O)Nc1sc(N)nc1-c1ccccc1 | 3.4 | -1.0 | -4.9 | 4.3 | 10.2 | 1.0 | nt | nt
CCOP(=O)(OCC)c1nc(-c2ccc(OC)cc2)oc1N1CCOCC1 | 7.7 | nt | 18.0 | 1.2 | nt | 5.8 | nt | nt
COc1ccc(C(C(=O)NC2CCCC2)N(C(=O)c2ccoc2C)c2ccc(C)cc2)cc1 (stereo not drawn) | 24.2 | 19.7 | -16.6 | 5.7 | 18.6* | -19.1 | 6.5 | 3.6
Cc1ccc(NC(=O)C(=O)NCCOc2ccc(Cl)cc2)c(C)c1 | -3.8 | 4.2 | -5.7 | 4.1 | 21.5* | -7.6 | 14.2 | 20.1*
Cc1ccccc1C(=O)c1cccn1CC(=O)NCCN1CCN(c2cccc(C)c2C)CC1 | 57.6 | 19.7 | -61.4 | 5.4 | 21.4* | -20.6 | 18.9 | 24.6*
CCCCCCCCCS(=O)(=O)N/N=C/c1cccc([N+](=O)[O-])c1 | 27.3 | 8.0 | -23.6 | 9.8 | 23.9* | -12.6 | 16.6 | 21.5*
